ChEMBL document CHEMBL1124420, “Structure-activity relationships of pyrimidine nucleosides as antiviral agents for human immunodeficiency virus type 1 in peripheral blood mononuclear cells” (J Med Chem, 1989)

Columns and labels:
[1] = Cytotoxic effect in uninfected human peripheral blood mononuclear (PBM) cells
[2] = test system: Human immunodeficiency virus 1; experiment: Antiviral activity against HIV I strain (LAV) in human peripheral blood mononuclear (PBM) cells; type: functional, organism-based
How it was run: (§1)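 Human PBM cells from normal donors, mitogen-stimulated for 3 days (10⁶ cells/mL), were infected with HIV-1 LAV at about 100 TCID₅₀/mL. Drugs at various concentrations were added about 45 min post-infection, in fungizone-free medium. On day 5, virus was pelleted from the clarified supernatant and its reverse transcriptase activity measured. EC₅₀ came from the median effect method, and active compounds were retested with different donor cells.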

[3] = Antiviral activity against HIV I strain (LAV) in human peripheral blood mononuclear (PBM) cells; Range is 0.081 - 0.22; type: functional; how it was run: as §1
[4] = Antiviral activity against HIV I strain (LAV) in human peripheral blood mononuclear (PBM) cells; Range is 0.66 - 1.19; type: functional; how it was run: as §1
[5] = Antiviral activity against HIV I strain (LAV) in human peripheral blood mononuclear (PBM) cells; Range is 0.056 - 1.00; type: functional; how it was run: as §1
[6] = Antiviral activity against HIV I strain (LAV) in human peripheral blood mononuclear (PBM) cells; Range is 68.3 - 79.9; type: functional; how it was run: as §1
[7] = Antiviral activity against HIV-1 in human peripheral blood mononuclear (PBM) cells; type: functional; conditions: read-out: ED50 (the source's name)
[8] = test system: Moloney murine leukemia virus; experiment: Antiviral activity against Moloney murine leukemia virus; type: functional; conditions: read-out: ED50 (the source's name)
[9] = Antiviral activity against HIV I strain (LAV) in human peripheral blood mononuclear (PBM) cells; Range is 0.18 - 0.46; type: functional
[10] = Antiviral activity against HIV I strain (LAV) in human peripheral blood mononuclear (PBM) cells; Range is 0.009 - 0.04; type: functional; how it was run: as §1
[11] = Antiviral activity against HIV I strain (LAV) in human peripheral blood mononuclear (PBM) cells; Range is 0.002 - 0.009; type: functional; how it was run: as §1

| Structure (SMILES) | IC50 [1] [µM] | EC50 [2] [µM] | other results |
| --- | --- | --- | --- |
| Cc1cn([C@H]2C[C@H](O)[C@@H](CN=[N+]=[N-])O2)c(=O)[nH]c1=O | > 100 | 8.6 |  |
| Cc1cn([C@H]2C[C@H](I)[C@@H](CO)O2)c(=O)[nH]c1=O | > 100 | 46.3 |  |
| O=c1ccn([C@H]2CC[C@@H](CO)O2)c(=O)[nH]1 |  | 96.8 |  |
| CCc1cn(C2C[C@@H](I)[C@@H](CO)O2)c(=O)[nH]c1=O (stereo partly specified) | > 100 | 86 |  |
| O=c1ccn(C2C[C@@H](I)[C@@H](CO)O2)c(=O)[nH]1 (stereo partly specified) | > 100 | 12.1 |  |
| CCCc1cn(C2C[C@@H](N=[N+]=[N-])[C@@H](CO)O2)c(=O)[nH]c1=O (stereo partly specified) | > 100 | 63 |  |
| CCc1cn(C2C[C@@H](O)[C@@H](CN)O2)c(=O)[nH]c1=O (stereo partly specified) | > 10 | 94.3 |  |
| [N-]=[N+]=N[C@@H]1CC(c2cnc(O)nc2O)O[C@@H]1CO (stereo partly specified) | > 100 | > 100 |  |
| [N-]=[N+]=N[C@H]1C[C@H](n2cc(Br)c(=O)[nH]c2=O)O[C@@H]1CO | > 100 | 1.04 |  |
| Cc1cn([C@H]2C[C@H](N=[N+]=[N-])[C@@H](CO)O2)c(=O)nc1N | > 200 |  | EC50 [3]: 0.081 µM |
| [N-]=[N+]=N[C@H]1C[C@H](n2ccc(N)nc2=O)O[C@@H]1CO | > 400 |  | EC50 [4]: 0.66 µM |
| CCc1cn([C@H]2C[C@H](N=[N+]=[N-])[C@@H](CO)O2)c(=O)[nH]c1=O | 1000 |  | EC50 [5]: 0.056 µM |
| CCc1cn([C@H]2CC[C@@H](CO)O2)c(=O)[nH]c1=O | > 100 | 4.9 |  |
| N[C@H]1C[C@H](n2ccc(=O)[nH]c2=O)O[C@@H]1CO | > 100 | 60 |  |
| Nc1ncc([C@H]2CC[C@@H](CO)O2)c(O)n1 | > 100 | > 100 |  |
| OC[C@@H]1C=C[C@H](c2cnc(O)nc2O)O1 | > 100 | > 100 |  |
| CCc1cn([C@H]2C=C[C@@H](CO)O2)c(=O)[nH]c1=O | > 100 | 75.7 |  |
| Cc1cn([C@H]2C[C@H](O)[C@@H](CN)O2)c(=O)[nH]c1=O | > 100 | 77.4 |  |
| [N-]=[N+]=N[C@@H]1CC(n2cc(I)c(=O)[nH]c2=O)O[C@@H]1CO (stereo partly specified) | > 100 | 1.14 |  |
| CCc1cn(C2C[C@@H](N)[C@@H](CO)O2)c(=O)[nH]c1=O (stereo partly specified) | > 100 | 54.9 |  |
| [N-]=[N+]=N[C@@H]1CC(n2cc(/C=C/Br)c(=O)[nH]c2=O)O[C@@H]1CO (stereo partly specified) | > 100 | > 100 |  |
| CCc1cn(C2C[C@@H](O)[C@@H](CN=[N+]=[N-])O2)c(=O)[nH]c1=O (stereo partly specified) | > 100 | > 100 |  |
| [N-]=[N+]=NC[C@H]1OC(n2ccc(=O)[nH]c2=O)C[C@H]1O (stereo partly specified) | > 100 | > 100 |  |
| NC[C@H]1OC(n2ccc(=O)[nH]c2=O)C[C@H]1O (stereo partly specified) | > 100 | > 100 |  |
| Cc1cn([C@H]2CC[C@@H](CO)O2)c(=O)[nH]c1=O | > 100 | 0.17 |  |
| O=c1ccn([C@H]2C=C[C@@H](CO)O2)c(=O)[nH]1 | > 100 |  | EC50 [6]: 68.3 µM |
| Cc1cn([C@H]2C[C@H](N)[C@@H](CO)O2)c(=O)[nH]c1=O [3-AMINO- 3-DEOXYTHYMIDINE] | > 100 | > 100 |  |
| [N-]=[N+]=N[C@H]1C[C@H](n2ccc(=O)[nH]c2=O)O[C@@H]1CO [NAVURIDINE] | 1000 |  | EC50 [7]: 0.178 µM; EC50 [8]: 52 µM; EC50 [9]: 0.18 µM |
| Cc1cn([C@H]2C=C[C@@H](CO)O2)c(=O)[nH]c1=O [STAVUDINE] | 70 |  | EC50 [10]: 0.009 µM |
| Cc1cn([C@H]2C[C@H](N=[N+]=[N-])[C@@H](CO)O2)c(=O)[nH]c1=O [ZIDOVUDINE] | 200 |  | EC50 [11]: 0.002 µM |
